The source of these data is paper PMC2646883 (Biochemistry, 2008).

Several values for one entry are separate records, joined by “and”; a condition that tells them apart may be missing. Identical values can stand only once. Like-named read-outs stand apart in the source and are kept apart here.

The target in series [1] is T1, TfIMPDH (Tritrichomonas foetus, UniProt P50097).
T1 sequence (P50097 1-503): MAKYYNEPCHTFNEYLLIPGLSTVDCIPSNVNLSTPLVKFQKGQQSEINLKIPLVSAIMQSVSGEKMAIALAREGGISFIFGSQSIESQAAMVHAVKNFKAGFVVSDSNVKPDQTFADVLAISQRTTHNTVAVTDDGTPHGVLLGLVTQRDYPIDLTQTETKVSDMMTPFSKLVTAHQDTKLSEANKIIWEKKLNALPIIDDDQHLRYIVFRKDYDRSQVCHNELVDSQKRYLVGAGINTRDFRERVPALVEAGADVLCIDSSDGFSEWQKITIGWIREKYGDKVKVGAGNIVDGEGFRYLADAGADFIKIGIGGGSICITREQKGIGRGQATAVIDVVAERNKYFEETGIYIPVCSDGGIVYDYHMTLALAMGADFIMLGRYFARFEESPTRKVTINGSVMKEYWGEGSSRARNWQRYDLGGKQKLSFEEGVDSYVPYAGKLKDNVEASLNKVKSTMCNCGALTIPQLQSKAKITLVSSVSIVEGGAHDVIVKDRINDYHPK
The settings on record: refs 14 and 23; cited from earlier work.

The target in series [2] is T2, CpIMPDH (Cryptosporidium parvum, UniProt Q8T6T2).
T2 sequence (Q8T6T2 1-400): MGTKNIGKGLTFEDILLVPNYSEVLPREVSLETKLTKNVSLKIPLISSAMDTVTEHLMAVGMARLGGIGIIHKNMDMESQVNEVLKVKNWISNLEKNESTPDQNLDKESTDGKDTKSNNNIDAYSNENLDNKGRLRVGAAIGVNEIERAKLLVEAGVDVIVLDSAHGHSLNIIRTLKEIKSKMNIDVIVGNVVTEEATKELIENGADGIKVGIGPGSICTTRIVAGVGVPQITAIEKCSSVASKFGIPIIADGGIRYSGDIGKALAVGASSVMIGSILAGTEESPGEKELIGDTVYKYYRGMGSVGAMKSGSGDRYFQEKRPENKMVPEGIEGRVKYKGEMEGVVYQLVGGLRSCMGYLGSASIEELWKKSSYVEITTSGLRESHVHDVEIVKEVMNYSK
The conditions noted are these: cited from earlier work.

The target of series [3] is T2, CpIMPDH. As to the kind of experiment: Steady-state kinetics of CpIMPDH. The settings on record: for D2Okcat (solvent deuterium isotope effect on kcat): dinucleotide varied, 500 μM IMP, H2O vs D2O. It counts as biochemical.
In series [4] the target is T2, CpIMPDH. As to the kind of experiment: Equilibrium dissociation constants by intrinsic protein fluorescence. The conditions noted are these: for Kd: free enzyme, 50 mM Tris-HCl, pH 8.0, 100 mM KCl, 1 mM DTT, 25 °C. It counts as binding.
Series [5] concerns the target T2, CpIMPDH. The series can be described thus: Pre-steady-state kinetics and global fits of the CpIMPDH reaction. It counts as biochemical.
Series [6] concerns the target T3, hIMPDH2 (Homo sapiens, UniProt P12268). As to the kind of experiment: Pre-steady-state kinetics and global fits of the hIMPDH2 reaction. The class given is biochemical. The settings on record: for Kapp ([NAD^+] at 1/2 kmax) / kmax/Kapp / kmax: fluorescence; for kmax: NAD^+ varied, 4 μM enzyme.
Series [7] has as its target T3, hIMPDH2. The series can be described thus: Steady-state kinetics of hIMPDH2. It counts as biochemical. The conditions noted are these: NAD^+ varied, 400 μM IMP, H2O vs D2O. In a few lines: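 Buffer was 50 mM Tris-HCl pH 8.0, 100 mM KCl, 1 mM DTT, made in H2O or D2O, with D2O meter readings adjusted by adding 0.4. Runs were at 25 °C. […] Steady-state parameters came from eq 2.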

Series [8] concerns the target T3, hIMPDH2. The conditions noted are these: cited from earlier work.
Series [9] deals with T1, TfIMPDH. The series can be described thus: Inhibition by ligands of the dinucleotide site, TfIMPDH. The class given is biochemical.
Series [10] deals with T3, hIMPDH2. The conditions noted are these: cited from earlier work. This is another data set of the same source.
Series [11] deals with T2, CpIMPDH. The series can be described thus: XMP binding kinetics by stopped-flow protein fluorescence. The settings on record: 0.4 μM enzyme, 30 or 120 μM XMP, 25 °C.
Substrate in series [12]: NC(=O)c1ccc[n+]([C@@H]2O[C@H](COP(=O)([O-])OP(=O)(O)OC[C@H]3O[C@@H](n4cnc5c(N)ncnc54)[C@H](O)[C@@H]3O)[C@@H](O)[C@H]2O)c1
The series can be described thus: Pre-steady-state kinetics and global fits of the CpIMPDH reaction. The class given is biochemical, Cryptosporidium parvum. The conditions noted are these: other: calculated from global-fit rate constants (eq 12).

Broadly, the Ki is the dissociation constant of the complex between target and ligand, obtained from inhibition or displacement. On to `Nc1ncnc2c1ncn2[C@@H]1O[C@H](COP(=O)(O)OP(=O)(O)O)[C@@H](O)[C@H]1O` [ADP, adenosine-5′-diphosphate], for which the figures for the Ki in series [1] and in [2] were 31 ± 2 mM and 42 ± 6 mM, respectively.

The term Km denotes the concentration of substrate that gives half-maximal velocity. For the molecule `CC(=O)c1ccc[n+]([C@@H]2O[C@H](COP(=O)([O-])OP(=O)(O)OC[C@H]3O[C@@H](n4cnc5c(N)ncnc54)[C@H](O)[C@@H]3O)[C@@H](O)[C@H]2O)c1` [APAD^+, 3-acetylpyridine adenine dinucleotide], the “D2Okcat (solvent deuterium isotope effect on kcat)” value in [3] was 3.3 and 3.3 ± 0.1. Also, in [3] (read-out: KM dinucleotide, pH 8.0, 25 °C, APAD^+ at saturating IMP (500 μM)), the Michaelis constant (Km) worked out at 190 ± 9 µM.

A word on the Kd: it is the concentration at which binding is half-saturated. `Nc1nc2c(ncn2[C@@H]2O[C@H](COP(=O)(O)O)[C@@H](O)[C@H]2O)c(=O)[nH]1` [GMP, guanosine monophosphate] came in with a Kd in series [4] of 4.8 ± 0.6 µM.

In series [4], `NC(=O)C1=CN([C@@H]2O[C@H](COP(=O)(O)OP(=O)(O)OC[C@H]3O[C@@H](n4cnc5c(N)ncnc54)[C@H](O)[C@@H]3O)[C@@H](O)[C@H]2O)C=CC1` [NADH, reduced nicotinamide adenine dinucleotide] yielded a Kd of 2.3 ± 0.2 µM. Moreover, in [4] (ratio of Kd values), the “factor of greater affinity of NADH than NAD^+” value worked out at 6.

For the molecule `NC(=O)c1ccc[n+]([C@@H]2O[C@H](COP(=O)([O-])OP(=O)(O)OC[C@H]3O[C@@H](n4cnc5c(N)ncnc54)[C@H](O)[C@@H]3O)[C@@H](O)[C@H]2O)c1` [NAD^+, nicotinamide adenine dinucleotide], the Kii in series [1] is given as 6.8 ± 1.8 mM. Besides, the Kd in series [5] (Kintr (intrinsic binding constant), NAD^+, derived from the global fits, Kc = 4) was determined as 300 µM; in [6] (Kintr (intrinsic binding constant), NAD^+, derived from the global fits, Kc ≤0.2), 590 µM; in series [4] (Kd), 14 ± 1 µM; in series [9], 70 µM. Moreover, the kmax/Kapp came to 80000 M⁻¹ s⁻¹ in [5] (monitored by absorbance), 56000 M⁻¹ s⁻¹ in [5] (monitored by fluorescence), 140000 M⁻¹ s⁻¹ in [6] (burst phase) and 340000 M⁻¹ s⁻¹ in series [6] (lag phase). The “Kapp ([NAD^+] at 1/2 kmax)” value worked out at 510 ± 90 µM in series [5] (monitored by absorbance, 500 μM IMP); 290 ± 60 µM in [5] (monitored by fluorescence, 500 μM IMP); 86 ± 5 µM in series [6] (burst phase); 68 ± 1 µM in series [6] (lag phase). Further, the “kmax (maximal kobs of burst, kburst)” value in series [5] (monitored by absorbance, NAD^+ varied, 500 μM IMP) turned out to be 41 ± 2 s⁻¹. Further, the “kmax (maximal kobs of burst)” value in series [5] (monitored by fluorescence, NAD^+ varied, 500 μM IMP) is 16 s⁻¹ and 16 ± 1 s⁻¹. Also, the results for the kmax in series [6] (burst phase) and in [6] (lag phase) were 12 ± 1 s⁻¹ and 23 ± 1 s⁻¹, respectively. Further, the “D2Okcat (solvent deuterium isotope effect on kcat)” value was 2.6 and 2.6 ± 0.1 in [3]; 1.8 ± 0.1 in series [7]. Further, in series [8] (NAD^+ reaction, pH 8.0, 25 °C), the kcat is given as 0.39 ± 0.01 ^c s^−1. In series [8] (read-out: KM dinucleotide), the Km is 6 ± 1 µM. Further, in series [8] (value fixed for global fitting), the “k12/k11 = Kii (NAD^+ binding to E-XMP*)” value is 590 µM.

As to `NC(=O)c1csc([C@@H]2O[C@H](CO)[C@@H](O)[C@H]2O)n1` [Tz, 2-β-D-ribofuranosylthiazole-4-carboxamide], in [1], the Ki was 50 ± 10 mM.

Take `O=c1[nH]c(=O)c2ncn([C@@H]3O[C@H](COP(=O)(O)O)[C@@H](O)[C@H]3O)c2[nH]1` [XMP, xanthosine 5′-monophosphate]: the Kd is 140 µM in series [10] and 5.6 ± 0.6 µM in [4] (Kd). The “rate of XMP binding / release (too fast to measure)” value in [11] was at least 200 s⁻¹.

B1: CpIMPDH (Cryptosporidium parvum) (protein)
chain: T2 sequence (Q8T6T2 1-400)
B1: the Km in series [12] is 40 µM.
